Assay outcomes from PubChem BioAssay.
Yeast tox = Compounds toxic to wild-type S. cerevisiae growth; A595 turbidity, 16 h; growth inhibition, % at 25 µM (by protocol); actives 0.3% (n = 30,000);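 active means mutant and wild-type yeast strains alike exhibit over 30% growth inhibition; inconclusive means a strain exceeds 50% while the second remains under 30%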;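 further: 0% = untreated cell controls and 100% = YPD media blanks without cells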
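Incubation: 16 h growth with compound, 30 °C; Material: S. cerevisiae wild-type or eIF2Bepsilon-R284H mutant strain; Signal: turbidity measured as absorbance at 595 nm; Medium: YPD yeast growth medium; Measure: growth inhibition (%) versus cell controls and blanks; Doses: 25 µM single dose.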
Yeast eIF2B = eIF2B (yeast) activity modulation; inhibition, % at 25 µM (by protocol); actives 0.91% (n = 27,000); AID 688; S. cerevisiae eIF2B-epsilon R284H, GCN4-lacZ luminescence;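 active means mutant luminescence inhibited past about 50% while wild type luminescence and mutant growth stay under set limits, limit read from the data; inconclusive means mutant versus wild type luminescence inhibition gap past a set limit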
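System: Yeast eIF2B-epsilon R284H mutant carrying GCN4–beta-galactosidase fusion | Read-out basis: Percent inhibition, luminescence and growth | Compound: 25 µM single dose | Times: 16 h at 30 °C exposure | Measured by: Luminescence and A595 | Buffer or medium: YPD medium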
Numbers without * were called inactive; ? = inconclusive; . = not tested or not shown; ! = not active in a repeat. Rows were chosen to be rich in hits. Some 1% of all compounds tested hit in one or more screens of this group.

SMILES	Yeast tox	Yeast eIF2B
N#CC1=C(SCC(=O)c2ccc(Cl)cc2)NC2=C(C(=O)CCC2)C1c1ccco1 (stereo unspecified)	5	51*
O=C(Nc1nnc(COc2ccc(Cl)cc2)s1)c1cccs1	2	50*
COc1ccccc1CC(=O)N1CCCC1	-7	.
Oc1cc(Cc2ccccc2)cnc1CN1CCCCC1	-15	56*
Cc1ccc(NC(=O)c2ccccc2N(C)S(C)(=O)=O)cc1C	23	.
NC(=O)C1=NOC(CNc2ncc(C(F)(F)F)cc2Cl)C1 (stereo unspecified)	24	14
Cc1ccc(C(=C2C3C=CC2C2C(=O)NC(=O)C32)c2ccc(C)cc2)cc1 (stereo unspecified)	1	.
Cc1cccc(C)c1OCc1nnc2c3cnn(C)c3ncn12	13	-12
Cc1[nH]nc(SCC(=O)N2CCC(C)CC2)c1[N+](=O)[O-]	6	.
N#Cc1c(/N=C/c2cc(Br)cs2)sc2c1CCC2	0	60*
COc1ccc(NC(=O)CCNC(=O)Cn2cnc3ccccc3c2=O)c(OC)c1	-4	-11
CCOC(=O)c1ccc(NC(=O)CC2C(=O)N(c3ccc(F)cc3)C(=O)N2CCC(C)C)cc1 (stereo unspecified)	0	25
CC(C)(C)C(=O)C(Cc1ccccc1Cl)n1cncn1 (stereo unspecified)	74*	27
Cc1ccc(C(=O)CCNc2ccc(Cl)cc2)o1	19	.
Cc1ccc(N(Cc2ccccc2F)S(C)(=O)=O)cc1C	10	.
CCn1nnnc1SCC(=O)N1CCCc2ccccc21	4	33
Cc1cccc(N2CCN(C(=O)CCn3c(=S)[nH]c4cc5c(cc4c3=O)OCO5)CC2C)c1 (stereo unspecified)	1	10
CCC(C)N(C(=O)COC(=O)c1[nH]c(C)c(C(C)=O)c1C)C1CCS(=O)(=O)C1 (stereo unspecified)	-1	54*
Cc1cccc(N2C(=O)C3C4C=CC(C4)C3C2=O)c1 (stereo unspecified)	-6	57*
CC(Sc1ccc2ccccc2n1)C(=O)O (stereo unspecified)	9	.
O=C(Nc1nc(-c2ccc(S(=O)(=O)N3CCCC3)cc2)cs1)c1cccs1	.	5
CCOC(=O)C1=C(C)NC(SCc2cc(=O)[nH][nH]2)=C(C#N)C1c1cccs1 (stereo unspecified)	-6	56*
CC(C)C(=O)N1CCN(C2=NS(=O)(=O)c3ccccc32)CC1	-9	53*
Cc1ccc(Nc2cc(C)nn2-c2nc(C)cc(=O)[nH]2)cc1	78*	98
CCCCCCCCCCn1c2c(c(=N)c3c1CCC3)CCC2	79*	.
SMILES	Yeast tox	Yeast eIF2B
CCSc1nnc(NC(=O)c2ccccn2)s1	66*	82
CN(C)CCN1C(=O)C(O)=C(C(=O)c2ccco2)C1c1ccccc1F (stereo unspecified)	-2	63*
CCOc1ccc(-n2nc(C(=O)N3CCOCC3)c3ccccc3c2=O)cc1	-11	59*
C=CCn1c(SCC(=O)OCC)nc2cc(C(=O)NCc3ccco3)ccc2c1=O	17	.
COc1cc2[nH]c(=S)n(C3CCCC3)c(=O)c2cc1OC	32*	3
CC(C)Cc1cc(C(=O)Nc2cc(C(F)(F)F)ccc2Cl)no1	8	20
C=CCSc1nc(C)c(CC=C)c(=O)[nH]1	.	-23
Fc1ccc(SCCc2ccncc2)cc1	59*!	.
COc1ccc(C(=O)Nc2nnc(-c3ccccc3)o2)cc1OC	14	21
CCOC(=O)CC(=O)CSc1nc(C)cc(-c2cccnc2)c1C#N	-8	55*
CCS(=O)(=O)N1CCCC(C(=O)NCc2cccc(OC)c2)C1 (stereo unspecified)	1	-2
CCc1c(O)cc2n(c1=O)-c1ccc(Cl)cc1C2(C)C	-4	26
COc1ccc(Oc2nc3c(c(=O)n(C)c(=O)n3C)n2Cc2cccc(OC)c2)cc1	-16	4
CCC(=O)NCCSc1c[nH]c2ccccc12	22	62*
NC1=NC(c2cn(-c3ccccc3)nc2-c2cccs2)n2c(nc3ccccc32)N1 (stereo unspecified)	19	33
CCCCCCn1ccc(=N)cc1	-8	-17
COc1ccc(C(=O)N(C(C)C)C(C)C)c(OC)c1	2	11
O=C(OCCn1cncn1)c1cc2ccccc2oc1=O	-5	59*
O=P1(c2ccccc2)C=Cn2c1cc1c2CCCC1 (stereo unspecified)	4	20
COc1ccccc1-n1c(SCC(=O)Nc2cccc3ccccc23)nc(O)cc1=O	22	.
CCOC(=O)Cc1csc(SCC(=O)Nc2cc(Cl)ccc2Oc2ccccc2)n1	21	22
N/C(=N\OC(=O)c1ccccc1Cl)c1cccnc1	6	31
C#CCOC(=O)C(NC(=O)c1ccccc1)=C1CCCCC1	6	22
COc1ccc(OC)c(NC(=O)CNC(=O)Cn2cnc3ccccc3c2=O)c1	-4	65*
C=CCNc1nnc(SC2CC(=O)N(c3ccc(OCCC)cc3)C2=O)s1 (stereo unspecified)	60*	2
SMILES	Yeast tox	Yeast eIF2B
CCOCCCNS(=O)(=O)c1ccc(-n2cnnn2)c(OC)c1	0	.
CCN(CC)C(=O)CSCc1cnn(-c2ccccc2)c1-n1cccc1	11	.
O=C(CCS(=O)CCC(=O)NCc1ccccc1)NCc1ccccc1	-11	55*
CCn1c(Sc2nc(C)nc3scc(-c4cccs4)c23)n[nH]c1=O	46*	41
COC(=O)C(NC(C)=O)(Nc1nc(C)cs1)C(F)(F)F (stereo unspecified)	16	.
Cc1[nH]n(-c2ccc([N+](=O)[O-])cc2)c(=O)c1N=Nc1nc2ccccc2s1	10	25
COc1ccc(CCNC(=O)CSc2nc3ccccc3o2)cc1	19	.
O=C(NC1CCCC1)C(c1ccccc1)N(Cc1ccco1)C(=O)Cc1cccs1 (stereo unspecified)	0	57*
CCOC(=O)c1oc2ccc(CNC(C)(C)C)c(Cl)c2c1C	-1	.
CN1CCN(S(=O)(=O)c2ccc(NC(=O)Nc3cccc(Cl)c3)cc2)CC1	-8	.
CCOC(=O)CN(C(=O)Cn1nnc2ccccc21)C(C(=O)NCCOC)c1ccccc1C (stereo unspecified)	-12	33
Cc1ccc(N2CC(C(=O)Nc3nccs3)CC2=O)cc1Cl (stereo unspecified)	-2	.
Cc1nn(-c2ccccc2)c(OC(=O)c2cccs2)c1S(=O)(=O)c1ccc([N+](=O)[O-])cc1	5	.
COc1ccc(O)c(-c2cc(-c3cccs3)[nH]n2)c1	24	18
Cc1nn(-c2ccccc2)c2c1C(c1c(C)[nH]c(C#N)c1C)C(C#N)=C(N)O2 (stereo unspecified)	-7	53*
COCc1c(C(=O)N2CCN(c3ccc(C(F)(F)F)cn3)CC2)oc2ccccc12	20	7
CN(c1ccccc1)c1nc(-n2ccnc2)nc(-n2ccnc2)n1	-2	28
Cc1cc(Cl)ccc1N=c1ssnc1Cl	79*	2
C=CCSC(=C(C#N)C#N)c1cc2c([nH]1)CCCC2	30	9
CS(=O)(=O)N(Cc1ccccc1)c1ccc(C(=O)Nc2ccc3c(c2)OCO3)cc1	-3	24
CS(=O)(=O)Nc1ccccc1C(=O)N1CCN(c2ccccc2)CC1	14	14
O=C(CSc1ccc(-c2ccccc2)nn1)NCc1ccco1	3	40
